Numbering of substitutions follows the chain as printed.
Assays:
Details in all cases: stereoisomer not certain
OR10S1 (Homo sapiens) = molecular target: T1, OR10S1 (Homo sapiens) (UniProt Q8NGN2)
T1 sequence (whole entry): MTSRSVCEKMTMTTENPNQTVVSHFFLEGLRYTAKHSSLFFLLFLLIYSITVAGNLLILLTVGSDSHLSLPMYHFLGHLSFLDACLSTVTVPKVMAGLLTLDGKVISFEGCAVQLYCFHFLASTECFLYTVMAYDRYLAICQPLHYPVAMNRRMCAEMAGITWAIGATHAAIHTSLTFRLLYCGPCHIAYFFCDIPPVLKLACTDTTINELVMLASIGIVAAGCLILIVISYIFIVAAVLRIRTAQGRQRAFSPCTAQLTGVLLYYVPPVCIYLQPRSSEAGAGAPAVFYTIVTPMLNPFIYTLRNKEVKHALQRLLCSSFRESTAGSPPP
Summary of the method: (§1)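 Values were gathered from published papers (main text and supplementary material), with extra details requested from the original authors when needed, and checked for typos and inconsistencies. Each receptor–molecule pair is called responsive (active) if the original authors judged the measured signal statistically different from baseline, and non-responsive (inactive) otherwise. Assay methods varied by source, often transient mammalian cell-line luciferase assays. Recorded details include cell line, G-protein, co-transfected protein and tags.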

OR10R2 (Homo sapiens) = molecular target: T2, OR10R2 (Homo sapiens) (UniProt Q8NGX6)
T2 sequence (whole entry): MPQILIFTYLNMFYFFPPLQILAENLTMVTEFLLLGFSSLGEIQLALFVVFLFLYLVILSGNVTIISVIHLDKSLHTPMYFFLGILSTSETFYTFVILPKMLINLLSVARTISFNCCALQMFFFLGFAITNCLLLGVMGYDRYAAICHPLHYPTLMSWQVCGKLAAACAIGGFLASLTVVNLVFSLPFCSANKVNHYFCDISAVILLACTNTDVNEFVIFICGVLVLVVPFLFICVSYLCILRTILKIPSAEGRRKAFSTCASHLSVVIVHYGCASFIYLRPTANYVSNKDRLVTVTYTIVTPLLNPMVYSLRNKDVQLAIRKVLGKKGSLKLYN
Summary of the method: as §1

OR10T2 (Homo sapiens) = molecular target: T3, OR10T2 (Homo sapiens) (UniProt Q8NGX3)
T3 sequence (whole entry): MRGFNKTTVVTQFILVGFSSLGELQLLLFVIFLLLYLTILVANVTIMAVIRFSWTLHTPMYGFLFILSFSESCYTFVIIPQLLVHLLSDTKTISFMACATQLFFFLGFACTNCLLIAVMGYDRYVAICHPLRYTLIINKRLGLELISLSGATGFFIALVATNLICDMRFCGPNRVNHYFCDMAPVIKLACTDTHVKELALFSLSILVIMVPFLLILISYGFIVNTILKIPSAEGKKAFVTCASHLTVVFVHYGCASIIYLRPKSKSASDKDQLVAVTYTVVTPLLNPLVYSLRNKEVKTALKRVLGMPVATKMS
Summary of the method: as §1

OR10V1 (Homo sapiens) = molecular target: T4, OR10V1 (Homo sapiens) (UniProt Q8NGI7)
T4 sequence (whole entry): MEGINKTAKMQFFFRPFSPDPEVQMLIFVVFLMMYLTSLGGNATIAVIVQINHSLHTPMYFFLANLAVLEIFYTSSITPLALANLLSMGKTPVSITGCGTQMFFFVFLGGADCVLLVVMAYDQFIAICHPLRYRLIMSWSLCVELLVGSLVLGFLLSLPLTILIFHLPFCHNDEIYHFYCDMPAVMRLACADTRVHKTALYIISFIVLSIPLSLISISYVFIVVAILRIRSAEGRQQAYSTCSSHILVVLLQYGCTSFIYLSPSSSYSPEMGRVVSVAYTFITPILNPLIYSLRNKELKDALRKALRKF
Summary of the method: as §1

OR10W1 (Homo sapiens) = molecular target: T5, OR10W1 (Homo sapiens) (UniProt Q8NGF6)
T5 sequence (whole entry): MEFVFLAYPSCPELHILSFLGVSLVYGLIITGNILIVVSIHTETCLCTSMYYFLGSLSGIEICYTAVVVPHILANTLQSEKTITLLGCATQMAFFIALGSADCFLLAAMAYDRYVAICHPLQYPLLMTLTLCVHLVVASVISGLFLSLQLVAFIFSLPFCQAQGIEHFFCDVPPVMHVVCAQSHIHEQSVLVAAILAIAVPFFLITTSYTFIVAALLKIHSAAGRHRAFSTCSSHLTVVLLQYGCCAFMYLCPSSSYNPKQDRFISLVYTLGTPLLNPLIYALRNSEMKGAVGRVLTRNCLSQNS
Summary of the method: as §1

OR10X1 (Homo sapiens) = molecular target: T6, OR10X1 (Homo sapiens) (UniProt Q8NGY0)
T6 sequence (whole entry): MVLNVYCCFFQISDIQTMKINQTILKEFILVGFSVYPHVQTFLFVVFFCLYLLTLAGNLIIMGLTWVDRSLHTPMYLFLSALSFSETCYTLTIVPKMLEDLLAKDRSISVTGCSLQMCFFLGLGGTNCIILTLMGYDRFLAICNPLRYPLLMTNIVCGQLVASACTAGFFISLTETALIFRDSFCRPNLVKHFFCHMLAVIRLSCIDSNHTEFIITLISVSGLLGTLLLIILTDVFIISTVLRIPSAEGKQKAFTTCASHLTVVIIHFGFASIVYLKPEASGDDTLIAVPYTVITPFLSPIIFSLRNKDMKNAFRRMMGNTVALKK
Summary of the method: as §1

OR10Z1 (Homo sapiens) = molecular target: T7, OR10Z1 (Homo sapiens) (UniProt Q8NGY1)
T7 sequence (whole entry): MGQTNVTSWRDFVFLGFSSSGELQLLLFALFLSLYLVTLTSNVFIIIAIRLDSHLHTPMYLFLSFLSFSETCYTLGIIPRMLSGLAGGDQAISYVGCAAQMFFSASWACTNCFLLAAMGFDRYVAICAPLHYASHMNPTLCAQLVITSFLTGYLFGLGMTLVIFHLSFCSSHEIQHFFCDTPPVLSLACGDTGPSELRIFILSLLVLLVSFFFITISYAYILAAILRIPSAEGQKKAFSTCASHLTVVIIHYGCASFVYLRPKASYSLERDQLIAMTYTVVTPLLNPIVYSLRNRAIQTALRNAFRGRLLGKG
Summary of the method: as §1

OR11A1 (Homo sapiens) = molecular target: T8, OR11A1 (Homo sapiens) (UniProt Q9GZK7)
T8 sequence (whole entry): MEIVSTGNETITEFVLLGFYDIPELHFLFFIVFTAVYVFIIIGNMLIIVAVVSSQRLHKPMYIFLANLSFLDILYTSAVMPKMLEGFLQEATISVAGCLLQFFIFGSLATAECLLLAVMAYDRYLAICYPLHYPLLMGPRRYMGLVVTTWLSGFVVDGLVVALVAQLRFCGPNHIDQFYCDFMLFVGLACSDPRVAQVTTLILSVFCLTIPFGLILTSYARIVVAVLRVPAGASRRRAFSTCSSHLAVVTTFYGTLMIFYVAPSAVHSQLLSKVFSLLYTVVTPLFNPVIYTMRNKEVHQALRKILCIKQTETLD
Summary of the method: as §1

OR11G2 (Homo sapiens) = molecular target: T9, OR11G2 (Homo sapiens) (UniProt Q8NGC1)
T9 sequence (whole entry): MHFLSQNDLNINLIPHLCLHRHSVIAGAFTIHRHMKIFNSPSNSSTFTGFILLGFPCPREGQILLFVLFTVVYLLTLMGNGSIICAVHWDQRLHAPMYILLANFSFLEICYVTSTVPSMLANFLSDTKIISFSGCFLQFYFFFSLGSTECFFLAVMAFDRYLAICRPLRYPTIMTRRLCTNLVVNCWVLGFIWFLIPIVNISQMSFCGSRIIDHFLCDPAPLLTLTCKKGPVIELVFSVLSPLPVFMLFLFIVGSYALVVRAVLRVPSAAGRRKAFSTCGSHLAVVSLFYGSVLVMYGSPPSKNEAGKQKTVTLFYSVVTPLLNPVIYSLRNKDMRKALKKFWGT
Summary of the method: as §1

OR11H1 (Homo sapiens) = molecular target: T10, OR11H1 (Homo sapiens) (UniProt Q8NG94)
T10 sequence (whole entry): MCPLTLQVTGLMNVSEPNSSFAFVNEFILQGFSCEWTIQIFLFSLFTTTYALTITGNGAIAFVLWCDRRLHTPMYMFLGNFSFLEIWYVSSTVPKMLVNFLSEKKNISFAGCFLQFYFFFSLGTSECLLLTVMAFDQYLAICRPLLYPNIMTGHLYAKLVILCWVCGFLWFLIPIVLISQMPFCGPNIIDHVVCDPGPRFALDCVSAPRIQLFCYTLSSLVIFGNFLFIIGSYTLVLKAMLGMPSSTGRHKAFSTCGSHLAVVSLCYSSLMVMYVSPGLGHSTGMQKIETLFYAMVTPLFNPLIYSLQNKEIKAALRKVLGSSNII
Summary of the method: as §1

OR11H12 (Homo sapiens) = molecular target: T11, OR11H12 (Homo sapiens) (UniProt B2RN74)
T11 sequence (whole entry): T10 sequence (whole entry) with S33T, R68W, Y156C, M240V
Summary of the method: as §1

OR11H2 (Homo sapiens) = molecular target: T12, OR11H2 (Homo sapiens) (UniProt Q8NH07)
T12 sequence (whole entry): T10 sequence (whole entry) with Q7H, T49I, M181K, R199L, M240V, S269P
Summary of the method: as §1

OR11H4 (Homo sapiens) = molecular target: T13, OR11H4 (Homo sapiens) (UniProt Q8NGC9)
T13 sequence (whole entry): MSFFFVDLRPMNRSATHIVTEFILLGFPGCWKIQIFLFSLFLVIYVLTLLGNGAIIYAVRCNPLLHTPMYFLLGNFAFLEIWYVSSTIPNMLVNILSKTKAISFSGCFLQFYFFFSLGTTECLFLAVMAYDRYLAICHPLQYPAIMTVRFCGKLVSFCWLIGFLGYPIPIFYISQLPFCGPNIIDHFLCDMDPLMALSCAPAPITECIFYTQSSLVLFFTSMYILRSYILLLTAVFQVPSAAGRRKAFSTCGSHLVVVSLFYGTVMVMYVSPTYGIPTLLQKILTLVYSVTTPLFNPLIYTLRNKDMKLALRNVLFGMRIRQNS
Summary of the method: as §1

OR11H6 (Homo sapiens) = molecular target: T14, OR11H6 (Homo sapiens) (UniProt Q8NGC7)
T14 sequence (whole entry): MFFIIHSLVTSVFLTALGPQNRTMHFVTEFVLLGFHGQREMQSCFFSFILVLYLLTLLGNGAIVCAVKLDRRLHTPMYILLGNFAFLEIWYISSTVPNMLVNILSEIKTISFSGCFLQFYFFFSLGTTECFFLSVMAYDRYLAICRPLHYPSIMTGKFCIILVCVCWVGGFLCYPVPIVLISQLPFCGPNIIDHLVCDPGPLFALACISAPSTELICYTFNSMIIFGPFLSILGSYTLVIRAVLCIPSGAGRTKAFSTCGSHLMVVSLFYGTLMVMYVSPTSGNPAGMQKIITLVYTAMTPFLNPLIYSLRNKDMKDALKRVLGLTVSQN
Summary of the method: as §1

OR11H7 (Homo sapiens) = OR11H7 (Homo sapiens) (UniProt Q8NGC8)
OR11H7 (Homo sapiens), sequence (Q8NGC8 whole entry): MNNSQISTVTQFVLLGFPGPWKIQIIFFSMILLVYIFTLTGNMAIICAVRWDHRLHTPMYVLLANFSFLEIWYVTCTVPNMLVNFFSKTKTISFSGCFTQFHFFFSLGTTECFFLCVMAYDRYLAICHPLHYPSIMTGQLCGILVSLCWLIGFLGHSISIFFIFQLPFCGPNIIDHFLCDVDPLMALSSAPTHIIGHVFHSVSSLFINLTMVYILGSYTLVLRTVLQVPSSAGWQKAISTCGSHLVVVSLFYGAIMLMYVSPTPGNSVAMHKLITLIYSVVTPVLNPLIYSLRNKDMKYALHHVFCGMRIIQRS
Summary of the method: as §1

OR11L1 (Homo sapiens) = molecular target: T15, OR11L1 (Homo sapiens) (UniProt Q8NGX0)
T15 sequence (whole entry): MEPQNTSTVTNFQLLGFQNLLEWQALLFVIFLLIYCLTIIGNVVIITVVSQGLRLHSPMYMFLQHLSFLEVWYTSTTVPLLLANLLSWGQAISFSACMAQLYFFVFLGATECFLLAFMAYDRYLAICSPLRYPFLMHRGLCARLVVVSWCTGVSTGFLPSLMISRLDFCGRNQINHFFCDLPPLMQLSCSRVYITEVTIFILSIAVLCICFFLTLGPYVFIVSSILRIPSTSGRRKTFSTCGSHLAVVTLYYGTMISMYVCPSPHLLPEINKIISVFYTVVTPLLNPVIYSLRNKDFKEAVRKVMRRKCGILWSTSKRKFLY
Summary of the method: as §1

OR12D1 (Homo sapiens) = OR12D1 (Homo sapiens) (UniProt P0DN82)
OR12D1 (Homo sapiens), sequence (P0DN82 as listed by the source): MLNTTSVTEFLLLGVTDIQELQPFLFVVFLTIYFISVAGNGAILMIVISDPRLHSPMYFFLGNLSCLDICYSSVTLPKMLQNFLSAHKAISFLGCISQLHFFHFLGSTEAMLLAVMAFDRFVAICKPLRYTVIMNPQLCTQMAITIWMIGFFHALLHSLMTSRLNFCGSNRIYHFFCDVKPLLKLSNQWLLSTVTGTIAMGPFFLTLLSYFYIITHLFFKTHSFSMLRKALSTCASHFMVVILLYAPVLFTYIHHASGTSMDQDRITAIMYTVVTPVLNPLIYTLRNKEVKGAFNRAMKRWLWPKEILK
Summary of the method: as §1

OR12D2 (Homo sapiens) = molecular target: T16, OR12D2 (Homo sapiens) (UniProt P58182)
T16 sequence (whole entry): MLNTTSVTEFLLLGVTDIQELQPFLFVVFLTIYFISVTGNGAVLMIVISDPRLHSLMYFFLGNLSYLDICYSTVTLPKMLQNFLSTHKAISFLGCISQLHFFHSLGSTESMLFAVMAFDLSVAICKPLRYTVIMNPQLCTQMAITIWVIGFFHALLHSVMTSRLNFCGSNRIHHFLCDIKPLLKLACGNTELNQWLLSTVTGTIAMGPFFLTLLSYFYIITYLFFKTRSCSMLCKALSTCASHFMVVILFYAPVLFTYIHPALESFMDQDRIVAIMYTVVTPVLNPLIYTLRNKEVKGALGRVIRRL
Summary of the method: as §1

OR12D3 (Homo sapiens) = molecular target: T17, OR12D3 (Homo sapiens) (UniProt Q9UGF7)
T17 sequence (whole entry): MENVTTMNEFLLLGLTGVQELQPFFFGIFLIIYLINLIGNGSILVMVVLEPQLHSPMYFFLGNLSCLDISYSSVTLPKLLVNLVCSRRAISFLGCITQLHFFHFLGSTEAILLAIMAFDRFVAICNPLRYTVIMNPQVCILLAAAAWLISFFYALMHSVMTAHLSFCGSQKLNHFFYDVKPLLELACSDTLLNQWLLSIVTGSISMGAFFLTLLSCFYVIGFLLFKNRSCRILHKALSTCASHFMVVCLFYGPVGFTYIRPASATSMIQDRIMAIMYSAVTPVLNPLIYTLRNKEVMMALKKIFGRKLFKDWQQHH
Summary of the method: as §1

OR13A1 (Homo sapiens) = molecular target: T18, OR13A1 (Homo sapiens) (UniProt Q8NGR1)
T18 sequence (whole entry): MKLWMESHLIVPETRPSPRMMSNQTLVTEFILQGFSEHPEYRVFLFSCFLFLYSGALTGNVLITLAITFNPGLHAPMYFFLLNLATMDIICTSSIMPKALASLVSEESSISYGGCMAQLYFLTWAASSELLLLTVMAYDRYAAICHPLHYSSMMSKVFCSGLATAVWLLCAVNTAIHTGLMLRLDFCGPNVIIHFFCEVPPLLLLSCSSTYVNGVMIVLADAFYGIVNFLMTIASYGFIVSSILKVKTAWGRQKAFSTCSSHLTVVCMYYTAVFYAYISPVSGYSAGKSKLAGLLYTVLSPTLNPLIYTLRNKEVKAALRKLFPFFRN
Summary of the method: as §1

Measured: odorant receptor agonist call

CCCCC(=O)C(C)=O
inactive: OR10S1 (Homo sapiens)

CC(=O)c1c(C)c([N+](=O)[O-])c(C(C)(C)C)c([N+](=O)[O-])c1C
inactive: all assays above

CCC(C)CO (stereo not given)
inactive: OR10S1 (Homo sapiens)

CCCCCCCCCCCCCC(=O)O
inactive: OR10S1 (Homo sapiens)

CCCCCCCCCCCCCC(=O)OCC
inactive: OR10S1 (Homo sapiens)

CC1=NC(C)C(C)S1 (stereo not given)
not listed: OR11H7 (Homo sapiens) | OR12D1 (Homo sapiens)
inactive: all other assays above

CCCCCCCC(=O)OCC
inactive: OR10S1 (Homo sapiens)

CCC(S)C(C)CO (stereo not given)
not listed: OR11H12 (Homo sapiens) | OR11H7 (Homo sapiens) | OR12D1 (Homo sapiens)
inactive: all other assays above
